{"data": "Assay results collected from several papers", "target": "Maternal embryonic leucine zipper kinase (MELK, Homo sapiens, UniProt Q14680)"}
{"SMILES": "CCN1CCN(Cc2ccc(NC(=O)c3ccc(C)c(/C=C/c4cnc5[nH]ccc5c4OC)c3)cc2C(F)(F)F)CC1", "effect on": "target engagement in cells", "action": "inhibitor", "technique": "chemoproteomics", "cells": "A-375", "tested at": "50 nM", "measurement": "inhibition", "result": "-10.4%"}
{"SMILES": "CCN(CC)c1ccc(C2=NNC(=O)CC2C)cc1[N+](=O)[O-] (centres unmarked)", "effect on": "enzyme activity", "action": "inhibitor", "tested at": "10 µM", "measurement": "remaining activity", "result": "92%"}
{"SMILES": "C[C@@]1(Cc2ccc(C#N)cc2)C(=O)N(c2cc(Cl)cc(Cl)c2)c2ncc(C(=O)NC3(c4nc(C5CCC5)no4)CC3)n21", "effect on": "cell-free assay", "technique": "competition with immobilised ligand", "tested at": "1 µM", "measurement": "remaining binding", "result": "89%"}
{"SMILES": "Cc1cnc(NC2CCOCC2)nc1-n1cnc(C(=O)NC(CN)c2cc(F)cc(Cl)c2)c1 (centres unmarked)", "effect on": "enzyme activity", "action": "inhibitor", "technique": "radiometric", "tested at": "1 µM", "measurement": "remaining activity", "result": "49%"}
{"SMILES": "CCCS(=O)(=O)Nc1ccc(F)c(C(=O)c2c[nH]c3ncc(-c4ccc(Cl)cc4)cc23)c1F", "effect on": "enzyme activity", "action": "inhibitor", "tested at": "1 µM", "measurement": "inhibition", "result": "< 10%"}
{"SMILES": "C[C@H](NC(=O)c1cnc2n1[C@](C)(Cc1ccc(C#N)cc1)C(=O)N2c1cc(Cl)c(F)c(Cl)c1)C(=O)NC1(c2ccccn2)CC1", "effect on": "cell-free assay", "technique": "competition with immobilised ligand", "tested at": "1 µM", "measurement": "remaining binding", "result": "86%"}
{"SMILES": "COc1cc(/C=C/C(=O)CC(=O)/C=C/c2ccc(O)c(OC)c2)ccc1O", "effect on": "enzyme activity", "action": "inhibitor", "tested at": "1 µM", "measurement": "activity vs control", "result": "74%"}
{"SMILES": "COc1cc(-c2cn(C3CCc4c(F)cccc4N(CC(F)(F)F)C3=O)nn2)ccc1-n1cnc(C)c1 (centres unmarked)", "effect on": "cell-free assay", "technique": "competition with immobilised ligand", "tested at": "1 µM", "measurement": "remaining binding", "result": "100%"}
{"SMILES": "COc1ccc(COc2ccc(Cc3cnc(N)nc3N)cc2OC)cc1", "effect on": "cell-free assay", "tested at": "0.5 µM", "measurement": "remaining signal", "result": "102%"}
{"SMILES": "CC(C)(C)c1nc2c(s1)c1nc(N)ncc1c1ccc(NS(=O)(=O)c3c(F)cccc3F)c(F)c12", "effect on": "enzyme activity", "action": "inhibitor", "technique": "radiometric", "tested at": "1 µM", "measurement": "remaining activity", "result": "41%"}
{"SMILES": "COc1cc(Nc2cnc(C#N)c(O[C@H](C)CN(C)C)n2)ncc1-c1cnn(C)c1", "effect on": "enzyme activity", "action": "inhibitor", "technique": "radiometric", "tested at": "10 µM", "measurement": "remaining activity", "result": "62%"}
{"SMILES": "CN(C)CC#Cc1ccc(OCCCc2sc(N3CCc4cccc(C(=O)Nc5nc6ccccc6s5)c4C3)nc2C(=O)O)c(F)c1", "effect on": "cell-free assay", "technique": "competition with immobilised ligand", "tested at": "1 µM", "measurement": "remaining binding", "result": "78%"}
{"SMILES": "COc1cc2ncnc(Nc3ccc(Oc4ccccc4)c(C)c3C)c2cc1OC", "effect on": "enzyme activity", "action": "inhibitor", "tested at": "1 µM", "measurement": "inhibition", "result": "10%"}
{"SMILES": "FC(F)(F)Oc1cccc(-c2cnc3ccc(-c4ccncc4)nn23)c1", "effect on": "enzyme activity", "action": "inhibitor", "technique": "radiometric", "tested at": "1 µM", "measurement": "activity vs control", "result": "84%"}
{"SMILES": "CC(C)(C)C(=O)c1sc(NC2CCCCC2)nc1N", "effect on": "enzyme activity", "action": "inhibitor", "tested at": "10 µM", "measurement": "remaining activity", "result": "89%"}
{"SMILES": "CNC(=O)c1cc(Oc2ccc(NC(=O)Nc3ccc(Cl)c(C(F)(F)F)c3)cc2)ccn1", "effect on": "enzyme activity", "action": "inhibitor", "tested at": "0.3 µM", "measurement": "inhibition", "result": "4%"}
{"SMILES": "C[C@@H](c1cccc(C#N)c1)n1cc(Cl)cc(C(N)=O)c1=N", "effect on": "cell-free assay", "technique": "competition with immobilised ligand", "tested at": "1 µM", "measurement": "remaining binding", "result": "78%"}
{"SMILES": "Cc1cc(NC(=O)c2cccc3cc(-c4cccc5[nH]nc(N)c45)ccc23)ccc1F", "effect on": "enzyme activity", "action": "inhibitor", "tested at": "0.1 µM", "measurement": "activity vs control", "result": "93%"}
{"SMILES": "FC(F)c1nc2ccccc2n1-c1nc(N2CCOCC2)nc(N2CCOCC2)n1", "effect on": "enzyme activity", "action": "inhibitor", "tested at": "10 µM", "measurement": "remaining activity", "result": "91%"}
{"SMILES": "Cc1ccc(Nc2nccc(N(C)c3ccc4c(C)n(C)nc4c3)n2)cc1S(N)(=O)=O", "effect on": "enzyme activity", "action": "inhibitor", "tested at": "0.3 µM", "measurement": "inhibition", "result": "7%"}
{"SMILES": "CN(C)C(=O)Cn1cc(-c2nc([C@@](C)(c3ccc(-c4cnc(N)nc4)cc3)C3CC3)no2)cn1", "effect on": "cell-free assay", "technique": "competition with immobilised ligand", "tested at": "1 µM", "measurement": "remaining binding", "result": "87%"}
{"SMILES": "COc1cc(-c2cc(-c3ccc(N4CCNCC4)cc3)cnc2C)cc(OC)c1OC", "effect on": "enzyme activity", "action": "inhibitor", "tested at": "1 µM", "measurement": "inhibition", "result": "8%"}
{"SMILES": "CCS(=O)(=O)c1cc2cc(C[C@@](O)(CC(C)(C)c3ccc(F)cc3C(N)=O)C(F)(F)F)[nH]c2cn1", "effect on": "cell-free assay", "technique": "competition with immobilised ligand", "tested at": "1 µM", "measurement": "remaining binding", "result": "100%"}
{"SMILES": "N#CCCc1ccc2c(c1)-c1[nH]c3ccc([N+](=O)[O-])cc3c1CC(=O)N2", "effect on": "cell-free assay", "tested at": "0.5 µM", "measurement": "remaining signal", "result": "88.6%"}
{"SMILES": "O=C(Nc1cnn(-c2csc(C(=O)NC3COC3)c2)c1)Nc1ccccc1Cl", "effect on": "enzyme activity", "action": "inhibitor", "tested at": "5 µM", "measurement": "remaining activity", "result": "48.7%"}
{"SMILES": "CCN(CC)CCNC(=O)c1c(C)[nH]c(/C=C2\\C(=O)Nc3ccc(F)cc32)c1C", "effect on": "enzyme activity", "action": "inhibitor", "tested at": "10 µM", "measurement": "inhibition", "result": "99%"}
{"SMILES": "O=[N+]([O-])c1cccc2[nH]c(CNc3nc(N4CCOCC4)nc4c3ncn4-c3ccsc3)nc12", "effect on": "binding", "technique": "competition with immobilised ligand", "tested at": "10 µM", "measurement": "binding vs control", "result": "47%"}
{"SMILES": "COc1cc2ncnc(Nc3ccc(F)c(Cl)c3)c2cc1OCCCN1CCOCC1", "effect on": "cell-free assay", "tested at": "0.5 µM", "measurement": "remaining signal", "result": "77.7%"}
{"SMILES": "CCOC(=O)c1cc2cc(-c3cc(C(=O)NCc4ccc(C(=O)O)cc4)nn3C)ccc2[nH]1", "effect on": "cell-free assay", "technique": "competition with immobilised ligand", "tested at": "0.1 µM", "measurement": "remaining binding", "result": "100%"}
{"SMILES": "O=C(Nc1cnn(-c2csc(C(=O)NC3COC3)c2)c1)Nc1c(F)cccc1Cl", "effect on": "enzyme activity", "action": "inhibitor", "tested at": "5 µM", "measurement": "remaining activity", "result": "61.4%"}
{"SMILES": "C#Cc1cccc(Nc2ncnc3cc(OCCOC)c(OCCOC)cc23)c1", "effect on": "cell-free assay", "tested at": "0.5 µM", "measurement": "remaining signal", "result": "88.6%"}
{"SMILES": "Nc1ncnc2occ(-c3ccc(NC(=O)Nc4cc(C(F)(F)F)ccc4F)cc3)c12", "effect on": "cell-free assay", "action": "inhibitor", "tested at": "20 µM", "measurement": "remaining signal", "result": "8.1%"}
